Rows were chosen to be rich in hits. Some 2.5% of all compounds tested hit in one or more screens of this group.
SUMO1 PPI mod: modulators of SUMO1 protein-protein interactions, primary screen, biochemical, uHTS | 360,000 compounds, 0.33% hits | SUMO1 binding to a labelled peptide, TR-FRET, 1 h | inhibition, % at 20 µM | Small ubiquitin-related modifier 1 (Homo sapiens), P63165; in the data active = inhibition above about 37%
Target sequence (P63165 whole entry, looked up): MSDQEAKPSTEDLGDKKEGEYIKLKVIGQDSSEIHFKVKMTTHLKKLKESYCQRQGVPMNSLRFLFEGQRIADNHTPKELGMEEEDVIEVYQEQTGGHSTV
UHRF1 MBD2 ctr: UHRF1 methylated DNA binding inhibitors, primary screen, counter-screen for MBD2 inhibitor project, biochemical, TR-FRET, human UHRF1, single concentration; E3 ubiquitin-protein ligase UHRF1 (Homo sapiens), Q96T88; UHRF1 binding to methylated oligo; inhibition, % at 4.4 µM; 370,000 compounds, 0.75% hits; AID 687016, 2013; in the data active = inhibition above about 21%;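 also: UHRF1 SRA domain binding a hemimethylated CpG hairpin DNA probe; 0% = median of test compound wells and 100% = reference inhibitor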
MBD2 inh: inhibitors of MBD2 binding to methylated DNA, primary screen, biochemical, TR-FRET, DNA-binding domain, human; 370,000 compounds, 0.31% hits; inhibition, % at 4.4 µM; Methyl-CpG-binding domain protein 2 (Homo sapiens), Q9UBB5; MBD2 binding to methylated oligonucleotide; in the data active = inhibition above about 13%
Target sequence (Q9UBB5 whole entry, looked up, the tested form may be a part): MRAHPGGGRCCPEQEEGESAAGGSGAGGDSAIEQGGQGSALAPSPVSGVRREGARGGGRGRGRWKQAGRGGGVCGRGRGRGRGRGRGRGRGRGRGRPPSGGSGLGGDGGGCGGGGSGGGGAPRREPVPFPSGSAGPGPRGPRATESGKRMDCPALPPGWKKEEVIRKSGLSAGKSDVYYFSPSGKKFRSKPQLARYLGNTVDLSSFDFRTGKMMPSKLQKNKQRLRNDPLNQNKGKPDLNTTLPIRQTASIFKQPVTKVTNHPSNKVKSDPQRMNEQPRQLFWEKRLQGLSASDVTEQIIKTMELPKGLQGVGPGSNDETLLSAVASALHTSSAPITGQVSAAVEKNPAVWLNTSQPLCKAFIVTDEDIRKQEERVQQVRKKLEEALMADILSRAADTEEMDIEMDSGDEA
HCV NS3 hel inh: inhibitors of HCV NS3 helicase, primary screen, biochemical, Cy5 molecular beacon fluorescence; Hepatitis C virus NS3 helicase; NS3 helicase DNA unwinding; inhibition, % at 10.9 µM; 290,000 compounds, 0.56% hits;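 active = inhibition above the mean of all tested compounds plus 3 SD, set per campaign, cut at about 35% in these data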;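 also: 0% = DMSO wells and 100% = thioflavine S control wells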
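Test system: hepatitis C virus NS3 helicase domain fragment enzyme. Also added: annealed dual-labelled DNA beacon duplex, ATP-started. Timing: 60 min unwinding reaction at 25 °C after ATP addition. Technique: Cy5 fluorescence. Measure: % inhibition of unwinding.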
Pemphigus Ab inh: inhibitors of pemphigus antibody binding to DSG3, primary screen, biochemical, bead-based, flow cytometry, scFv-GFP; Desmoglein-3 (Homo sapiens), P32926; DSG3-coupled beads, scFv-anti-DSG3-GFP binding; active compounds read low; binding (percent of control), % at 10 µM; 310,000 compounds, 0.48% hits;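 active = binding more than 3 SD below its plate's average and above zero; inconclusive = below that plate limit but binding exactly zero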;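 also: hits lower antibody fragment binding to DSG3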
DNMT1 block: human DNMT1 methyltransferase inhibitors, primary screen, biochemical, molecular beacon, fluorescence, HinP1I cleavage, uHTS; DNA (cytosine-5)-methyltransferase 1 (Homo sapiens), P26358; inhibition (reported as % activation of signal), % at 10 µM; 360,000 compounds, 0.83% hits; AID 588458, 2011; in the data active = inhibition above about 50%
Starred values were filed as active, the others as inactive; ? = inconclusive; . = no result given.

SMILES	SUMO1 PPI mod	UHRF1 MBD2 ctr	MBD2 inh	HCV NS3 hel inh	Pemphigus Ab inh	DNMT1 block
Cc1cc(C)nc(NS(=O)(=O)c2ccc(NC(=O)C3(c4ccc([N+](=O)[O-])cc4)CCCC3)cc2)n1	-16	2	-1	3	101	0
COc1ccccc1Cc1c(-c2ccco2)nc2c(C)cc(Br)cn12	6	.	.	.	.	62*
CC1CC(C)CN(C(=O)COC(=O)C2CCN(S(=O)(=O)c3c(Cl)cccc3Cl)CC2)C1 (stereo not given)	-2	1	1	.	102	-1
C=C(Br)CN1[C@@H](Cc2ccccc2)[C@H](O)[C@@]23C=C[C@@H](C[C@@H]2S1(=O)=O)O3	6	8	4	.	86*	0
O=C(COC(=O)CCC(=O)c1ccc(F)cc1)Nc1ccc2[nH]c(=O)[nH]c2c1	39*	2	3	.	118	0
O=C(NCC1CCCO1)c1ccc(COCC(F)(F)C(F)F)cc1 (stereo not given)	-3	0	3	-6	100	2
COc1ccc(OC/C(O)=C(\C#N)c2nc3ccccc3[nH]2)cc1	-2	0	0	-2	16*	5
CCOC(=O)c1c(C)nc2sc3c(c2c1-c1ccc(OC)cc1)NC(c1ccccc1)NC3=O (stereo not given)	47*	9	-2	-5	105	0
COc1ccc(C2NC(=S)NC(C)=C2C(=O)Nc2ccccn2)cc1 (stereo not given)	57*	-2	-1	-1	102	2
Cc1nn(CC(=O)Nc2cc(S(=O)(=O)N3CCOCC3)ccc2Cl)c(C)c1[N+](=O)[O-]	-1	-1	1	.	?	4
COc1ccc(/C=N/NC(=O)c2ccc(COc3cccc4cccnc34)cc2)cc1OC	3	-3	2	-13	5.2*	-9
O=C(NCC1CCCO1)c1ccc2c(c1)C(=O)N(c1cccc([N+](=O)[O-])c1)C2=O (stereo not given)	-42	0	-1	-7	41*	1
O=C(Cc1ccccc1)NCc1n[nH]c(=S)n1-c1ccccc1	11	1	3	5	12*	-1
COc1ccc(-c2cc(C(=O)Nc3cccnc3Cl)no2)cc1OC	1	2	7	12	116	0
O=C(Cn1cc(COc2c(F)c(F)c(Br)c(F)c2F)nn1)c1ccc(O)cc1	-1	4	-2	.	94	9
CC(OC(=O)Cc1c[nH]c2ccccc12)C(=O)NC1CCCCC1C (stereo not given)	8	23*	8	.	.	1
O=C(CSc1ccccn1)Nc1ccc(N2CCOCC2)cc1	-2	93*	-7	-5	78	-3
Cc1ccc2c(c1C)NC(C(=O)O)C1CC=CC21 (stereo not given)	86*	.	.	.	35*	103*
O=C(NC1(C(=O)NC2CCCC2)CCCCC1)c1ccc2c(c1)OCO2	-1	0	2	1	97	4
COC(=O)/C=C/c1ccc(-n2ccnc2)cc1	-16	-6	1	-2	88	-2
Cn1c(/C=C/c2ccc(Cl)cc2)c([N+](=O)[O-])c(=O)n(C)c1=O	-17	21*	10	-5	91	4
O=C(C(=O)N1CCN(C(=O)Cc2ccccc2)CC1)c1cccc(C(F)(F)F)c1	.	58*	-6	.	.	.
O=C(CNS(=O)(=O)c1ccccc1)N1CCN(c2ncccn2)CC1	.	3	5	.	.	.
Cc1c(NC(=O)c2ccco2)cccc1-c1nc2cccnc2s1	-2	-1	-5	-2	104	-9
CC[C@@H](NCCCn1ccc(NC(=O)OCc2ccccc2)nc1=O)c1ccccc1	0	-1	4	.	.	3
SMILES	SUMO1 PPI mod	UHRF1 MBD2 ctr	MBD2 inh	HCV NS3 hel inh	Pemphigus Ab inh	DNMT1 block
O=C1c2[nH]nc(-c3ccccc3O)c2C(c2cccc(Cl)c2)N1CC1CCCO1 (stereo not given)	2	-2	0	-12	97	-10
CCn1c(=S)[nH]c2scc(-c3cccs3)c2c1=O	11	2	4	16	101	-9
Cc1nn(C)c(Cl)c1NC(=O)OCc1ccc(Cl)cc1Cl	-1	53*	1	4	97	-4
OCCNc1c2ccccc2nc2ccccc12	-17	6	0	-1	100	59*
Fc1ccc(CNC(=S)NCc2cccc(Cl)c2)cc1	-6	30*	3	10	.	7
COC(=O)c1cc(Br)c(=O)n(-c2nccs2)c1	-11	-2	3	-3	104	5
CC1=C(C(=O)N2CCOCC2)CC(CC(=O)NCc2cccc3ccccc23)C(=O)N1CCCN1CCCC1=O (stereo not given)	0	-2	-1	.	104	3
COc1ccc(C(=O)NCc2nnc(SCC(=O)Nc3nnc(C)s3)o2)cc1	-1	0	1	2	89	1
Cc1c(NC(=O)C2CCCNC2=O)c(=O)n(-c2ccccc2)n1C (stereo not given)	3	1	-2	1	91	4
CC1CCCN(C(=O)CSc2nnc(-c3cccnc3)n2C2CCCCC2)C1 (stereo not given)	14	-1	-3	-2	61*	-1
Cc1cc(C)nc(SCc2ccc(F)cc2)n1	-3	23*	10	-2	126	5
C=CC#CC[N+]1(CC#Cc2ccccc2)CCOCC1	37*	18	20*	-64	231	-30
CCC1(CC)NC(=O)N(CC(=O)OCn2nnc3ccccc3c2=O)C1=O	-2	21*	9	3	104	4
CCOC(=O)C1CCN(c2nc(N)c3c(N)nc(SCC(=O)O)cc3c2C#N)CC1	60*	-2	-12	22	101	75*
CN(C)C1=NC[C@H](Cc2ccccc2)N1CCCC1CCCC1	4	23*	12	.	112	13
O=C1CC(c2ccccc2)CC(O)=C1C=NC1CCCC1 (stereo not given)	-5	48*	1	6	100	-2
COc1cc(C(=O)N=c2sccn2C)c([N+](=O)[O-])cc1OC	-5	3	3	20	119	2

Screening data: PubChem BioAssay, several laboratories
